The source of these data is publication PMC2882023 (The Journal of neuroscience : the official journal of the …, 2010).

The conditions of data set [1]: ref Wu et al. 2004; cited from earlier work.
The next data set addresses T1, hP2X2/3 (Homo sapiens, UniProt P56373+Q9UBL9).
T1 sequence (Q9UBL9 1-471): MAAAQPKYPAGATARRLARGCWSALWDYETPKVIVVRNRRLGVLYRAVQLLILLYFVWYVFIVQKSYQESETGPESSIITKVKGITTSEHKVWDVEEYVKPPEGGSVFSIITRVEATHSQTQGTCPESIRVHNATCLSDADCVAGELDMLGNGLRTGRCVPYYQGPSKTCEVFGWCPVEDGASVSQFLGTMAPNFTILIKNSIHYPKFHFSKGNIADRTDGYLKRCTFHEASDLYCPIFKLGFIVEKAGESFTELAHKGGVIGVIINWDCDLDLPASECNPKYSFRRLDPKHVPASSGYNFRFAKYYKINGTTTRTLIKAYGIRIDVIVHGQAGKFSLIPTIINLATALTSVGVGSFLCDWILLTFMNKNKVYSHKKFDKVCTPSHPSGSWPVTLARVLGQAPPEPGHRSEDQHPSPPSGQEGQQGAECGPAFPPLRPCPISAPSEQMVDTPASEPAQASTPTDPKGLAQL
T1 sequence (P56373 1-397): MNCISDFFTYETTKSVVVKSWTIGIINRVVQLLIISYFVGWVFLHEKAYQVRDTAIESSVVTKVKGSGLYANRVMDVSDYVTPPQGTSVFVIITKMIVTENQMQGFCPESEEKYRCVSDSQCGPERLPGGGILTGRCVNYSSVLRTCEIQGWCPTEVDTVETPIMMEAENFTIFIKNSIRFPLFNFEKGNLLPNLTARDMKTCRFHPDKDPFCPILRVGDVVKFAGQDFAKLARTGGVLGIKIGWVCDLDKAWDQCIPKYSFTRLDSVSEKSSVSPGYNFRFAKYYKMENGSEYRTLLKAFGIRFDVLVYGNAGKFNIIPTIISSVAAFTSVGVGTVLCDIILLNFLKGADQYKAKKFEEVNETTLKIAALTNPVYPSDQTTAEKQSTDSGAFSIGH
The data set is classed as cell-based. The note with it: αβmeATP or ATP-evoked calcium flux, 1321N1 cells, n = 15. Put shortly:
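Cytosolic calcium flux was read in Fluo-3-loaded 1321N1 astrocytoma cells transfected with cloned human P2X2/3 receptors. Flux was evoked by αβmeATP or ATP, at an agonist level set per receptor subtype, with test compound present. Inhibition was expressed as pIC50 ± SEM from 15 determinations.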

The subject of a further data set is other P2X receptors. Kind of data set: calcium flux selectivity over other P2X receptors. The data set is classed as cell-based. The note with it: up to a concentration of 10 μM. Put shortly:
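Off-target P2X subtypes were tested in Fluo-3-loaded CHOK1 cells (recombinant human P2X1, human P2X4, rat P2X5 or human P2X7) and 1321N1 astrocytoma cells (cloned human P2X2). Intracellular calcium flux was evoked by αβmeATP or ATP, at a level varied by subtype, with test compound present. pIC50 was derived with n = 3 per receptor.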

The subject of data set [2] is micturition reflex contractions. The data set is classed as in vivo, Sprague-Dawley rats. As to conditions: i.t.; for intercontraction interval (ICI): anaesthetized rats, mean ± SEM; for intercontraction interval (ICI), extent of prolongation over the dose range: across the doses tested. An outline of the steps:
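Urethane-anaesthetised (1.2 g/kg i.p.) adult female rats, 200–280 g, with an intrathecal catheter tip at L1 placed ≥1 d earlier. Ureters and urethral orifice ligated. Bladder saline-infused at 100 μl/min to micturition threshold, then 3–5 μl/min. After ≥10 min stable baseline, vehicle (saline or 5% DMSO/saline), then escalating i.t. doses (10 μl + 10 μl saline flush, ≥8 min apart). ICI from intravesical pressure; n = 5–15; repeated-measures ANOVA/Bonferroni.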

In data set [3] the test system is pERK-positive cells in L6 spinal cord. Kind of data set: spinal ERK activation. The data set is classed as in vivo, Sprague-Dawley rats. The note with it: 300 nmol, i.t., 10 min before 1% acetic acid intravesically; n = 4. Put shortly: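 Separate experiment in urethane-anaesthetised bladder-cannulated female rats: ≥1 h post-cannulation, i.t. test compound (300 nmol) or 5% DMSO; 10 min later, 700 μl 1% acetic acid intravesically for 2 min (sham: vehicle, no acid, 12 min). Perfusion-fixed (4% paraformaldehyde/picric acid); 20 μm L6 cryosections. Anti-phospho-p44/42 (Thr202/Tyr204) staining with tyramide amplification and FITC. Four rats/group, three sections each, blind counting; one-way ANOVA/Tukey.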

Data set [4] concerns 75 receptors, channels, enzymes, and transporters. Put plainly: Cerep screen of 75 receptors, channels, enzymes and transporters. The data set is classed as binding. The note with it: 10 μM, 75 targets.
The subject of the next data set is more than 100 kinases. Put plainly: Ambit kinase screen. The data set is classed as binding. As to conditions: 10 μM.
In the next data set the test system is P2X3. The note with it: ref Gever et al., 2006; Carter et al., 2009; cited from earlier work.
The test system of a further data set is P2X2/3. The note with it: ref Gever et al., 2006; Carter et al., 2009; cited from earlier work.
For the next data set, the system named is P2X1. As to conditions: ref Gever et al., 2006; Carter et al., 2009; cited from earlier work.

SMILES strings stand for the structures. Where a name gives a salt, the structure may show the parent alone. Read-outs that look alike come from different tables or passages of the source.

Regarding `O=C(O)c1cc(C(=O)O)c(C(=O)N(Cc2cccc(Oc3ccccc3)c2)[C@H]2CCCc3ccccc32)cc1C(=O)O` [A-317491], the CNS permeability result in data set [1] is on record as “negligible CNS permeability”.

`C#Cc1cc(Oc2cnc(N)nc2N)c(C(C)C)cc1OC` [AF-792]: at hP2X2/3, the “pIC50 ± SEM” value worked out at 7.94 ± 0.08. The “inhibition at other P2X receptors” value with other P2X receptors is on record as “no inhibition”. Further, the “intercontraction interval (ICI)” value was found to be 8.00 ± 1.67 min in [2] (100 nmol) and 9.33 ± 2.50 min in data set [2] (300 nmol). Also, the “number of pERK-positive cells in L6 spinal cord segment” value in data set [3] is reported as 43.0 ± 9.6 cells/ section. Also, the “inhibition of radioligand binding or function” value (in [4]; with more than 100 kinases) was “little or no inhibition” throughout.

On to `Cc1nc(N=Nc2ccc(S(=O)(=O)O)cc2S(=O)(=O)O)c(COP(=O)(O)O)c(C=O)c1O` [PPADs, pyridoxal-phosphate-6-azophenyl-2′,4′,-disulphonic acid], for which the “intercontraction interval (ICI)” value in data set [2] (10 nmol) came out at 3.50 ± 1.15 min. Besides, the “intercontraction interval (ICI), extent of prolongation over the dose range” value in data set [2] is “more than 2 min”. In the data set on P2X3, the “pIC50 at P2X3” value is listed as 6. Besides, the “pIC50 at P2X2/3” value with P2X2/3 was 6.

As to `Nc1ncnc2c1ncn2[C@@H]1O[C@H](COP(=O)(O)OP(=O)(O)OP(=O)(O)O)[C@H]2OC3(O[C@H]21)C([N+](=O)[O-])=CC(=[N+]([O-])[O-])C=C3[N+](=O)[O-]` (some centres unmarked) [TNP-ATP, 2′,3′-O-(2,4,6-trinitrophenyl) adenosine 5′-triphosphate monolithium trisodium salt], the “intercontraction interval (ICI)” value amounted to 4.64 ± 1.30 min in data set [2] (1 nmol) and 4.28 ± 1.21 min in data set [2] (10 nmol). Moreover, in the data set on P2X3, the “pIC50 at P2X3” value is 9. In addition, the “pIC50 at P2X2/3” value in the data set with P2X2/3 is reported as 8.4. The “pIC50 at P2X1” value in the data set with P2X1 was 8.22.

As for `Nc1ncnc2c1ncn2[C@@H]1O[C@H](COP(=O)(O)CP(=O)(O)OP(=O)(O)O)[C@@H](O)[C@H]1O` [αβmeATP, α,β-methylene-ATP], in [2] (1 nmol), the “intercontraction interval (ICI)” value is listed as 8.45 ± 2.48 min. Also, in [2], the “lowest significant dose for prolonging the ICI” value is listed as 1 nmol and the “intercontraction interval (ICI), extent of prolongation over the dose range” value is listed as “up to 10 min”.
